{"source": "PubChem BioAssay AID449755", "about": "(Broad Institute, 2010)", "note": "Records with an inconclusive call do not appear. Active and inactive are the calls of the source.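 Rule for the calls: active = compounds raising caspase signal whose fitted AC50 is at most ten times the top tested dose; inconclusive = flat fit with 30 to 70% activity, or failed fit; inactive = the rest.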"}
{"system": "HMC 1-8 low-A1 cells, caspase-3/7 luminescence, 3 h", "test": "caspase induction, A1-low human cancer line – cell-based, HMC 1-8 low A1, caspase luminescence, counter-screen for A1 inhibitor project, dose response (AID 449755)", "method_in_brief": "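Material: HMC 1-8 human cancer cells with low A1 expression / Amount: 2500 cells/well / Medium: RPMI-1640, 10% FBS / Dosing: compound delivered by pin transfer / Times: compound 3 h at 37 °C, detection 1 h RT / Detection: caspase-3/7 DEVD luminescence / Evaluation: caspase activation as non-A1 counterscreen signal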"}
{"molecule": "COc1ccc(Oc2cc(NC(=O)c3nn(C)cc3[N+](=O)[O-])cc([N+](=O)[O-])c2)cc1", "AC50": "> 35 µM (inactive)"}
{"molecule": "CCN(C(=O)CCN1C(=O)c2ccccc2S1(=O)=O)c1ccccc1", "AC50": "> 35 µM (inactive)"}
{"molecule": "Oc1[nH]c2ccc(Br)cc2c1N=NC(=S)Nc1ccc(F)cc1", "AC50": "> 35 µM (inactive)"}
{"molecule": "CCOCCCNC(=O)c1ccc2c(c1)N=C(CC)c1cc(Br)ccc1S2", "AC50": "> 35 µM (inactive)"}
{"molecule": "CCOC(=O)/C(=C\\c1cccnc1)C(=O)c1cc(C(C)=O)c(Nc2ccccc2)s1", "AC50": "> 35 µM (inactive)"}
{"molecule": "CC1CC(C)CN(C(=O)c2ccc(-c3ccc([N+](=O)[O-])cc3)o2)C1", "note": "(stereo not drawn)", "AC50": "> 35 µM (inactive)"}
{"molecule": "O=C(CCl)N=c1sccn1Cc1ccccc1Cl", "AC50": "> 35 µM (inactive)"}
{"molecule": "COC(=O)CSc1nc(N)c2c3c(sc2n1)C(c1ccccc1)SC(c1ccccc1)C3", "note": "(stereo not drawn)", "AC50": "> 35 µM (inactive)"}
{"molecule": "CCCCN1C(=O)/C(=C2/Sc3ccccc3N2C)S/C1=N\\c1ncn[nH]1", "AC50": "> 35 µM (inactive)"}
{"molecule": "COc1ccc(-c2cc(=O)oc3c(C)c(OC(=O)c4cccs4)ccc23)cc1", "AC50": "> 35 µM (inactive)"}
{"molecule": "O=C(Nc1ccc2oc(-c3ccccc3Cl)nc2c1)c1cncc(Br)c1", "AC50": "> 35 µM (inactive)"}
{"molecule": "O=C1/C(=C/c2ccc(N3CCOCC3)o2)SC(=Nc2ccccc2)N1CCc1c[nH]c2ccccc12", "AC50": "> 35 µM (inactive)"}
{"molecule": "Cc1nn(Cc2ccc(Cl)cc2Cl)c(C)c1NC(=O)Cn1nc([N+](=O)[O-])c(Cl)c1C", "AC50": "> 35 µM (inactive)"}
{"molecule": "CCOc1ccc(NCc2cccn2-c2nnc(N3CCC(C(=O)NCCCN4CC(C)CC(C)C4)CC3)s2)cc1", "note": "(stereo not drawn)", "AC50": "> 35 µM (inactive)"}
{"molecule": "Cc1cccc(NC(=O)/C(C#N)=C/c2cn(CC(=O)NCc3ccco3)c3ccccc23)c1", "AC50": "> 35 µM (inactive)"}
{"molecule": "CCOC(=O)c1ccc(-c2ccc(/C=N/NC(=O)CN(c3cccc(C)c3)S(C)(=O)=O)o2)cc1", "AC50": "> 35 µM (inactive)"}
{"molecule": "COc1cc(NC(=O)c2cccc(C)c2)ccc1NC(=O)c1cc2ccccc2o1", "AC50": "> 35 µM (inactive)"}
{"molecule": "COc1cc(NC(=O)c2ccccc2)c(OC)cc1NC(=O)Cc1ccc(Br)cc1", "AC50": "> 35 µM (inactive)"}
{"molecule": "COc1ccc(OC)c(NC(=O)c2cc(-c3cc(C)ccc3O)n[nH]2)c1", "AC50": "> 35 µM (inactive)"}
{"molecule": "CC(C)(C)c1ccc2c(c1)OC(C(=O)N/N=C\\c1ccc[nH]1)CO2", "note": "(stereo not drawn)", "AC50": "> 35 µM (inactive)"}
{"molecule": "O=C(COc1ccc(/C=N/NC(=O)c2cc3ccccc3o2)cc1Cl)Nc1ccccc1", "AC50": "8.65 µM"}
{"molecule": "Cc1cccc(Nc2nc(N)c([N+](=O)[O-])c(N3CCCC(C)C3)n2)c1", "note": "(stereo not drawn)", "AC50": "> 35 µM (inactive)"}
{"molecule": "COc1cc(NC(=O)c2ccccc2F)ccc1NC(=O)c1cc2ccccc2o1", "AC50": "> 35 µM (inactive)"}
{"molecule": "Cc1cccc(C)c1NC(=O)C(Cl)C(=O)c1ccccc1", "note": "(stereo not drawn)", "AC50": "> 35 µM (inactive)"}
{"molecule": "COc1ccc(C(=O)/C=C/C(=O)N(CC(=O)NC2CCCCC2)Cc2cccs2)c(O)c1", "AC50": "5.69 µM"}
{"molecule": "CC(C)c1cccc(-c2ccc3c(c2)S(=O)(=O)c2cccc(C(=O)NCc4ccccc4Cl)c2C3=O)c1", "AC50": "> 35 µM (inactive)"}
{"molecule": "O=C(c1ccc(COc2ccc3ccccc3c2)o1)N1N=C(C(F)F)CC1(O)C(F)F", "note": "(stereo not drawn)", "AC50": "> 35 µM (inactive)"}
{"molecule": "Cc1ccc(C2(c3ccc(C)cc3)CC2C(=O)Nc2ccc([N+](=O)[O-])cc2O)cc1", "note": "(stereo not drawn)", "AC50": "> 35 µM (inactive)"}
{"molecule": "CN(C)C/C=C(\\c1ccc(Br)cc1)c1cccnc1", "AC50": "> 35 µM (inactive)"}
{"molecule": "CCC(Sc1nc2cc3c(cc2c(=O)n1Cc1ccco1)OCO3)C(=O)Nc1cccc(OC)c1", "note": "(stereo not drawn)", "AC50": "> 35 µM (inactive)"}
{"molecule": "CCOC(=O)/C=c1\\s/c(=C\\c2ccc(C(=O)OC)cc2)c(=O)n1CC(=O)Nc1ccccc1", "AC50": "> 35 µM (inactive)"}
{"molecule": "CSC[C@@H]1NC(=S)N(c2ccc(C)cc2)C1=O", "AC50": "> 35 µM (inactive)"}
{"molecule": "COc1ccc(-c2ccc3c(c2)S(=O)(=O)c2cccc(C(=O)NCCOc4ccccc4)c2C3=O)cc1OC", "AC50": "> 35 µM (inactive)"}
